# Measured values reported in ChEMBL document CHEMBL1150572, “Isolation and structures of haterumadioxins A and B, cytotoxic endoperoxides from the Okinawan sponge Plakortis lita” (J Nat Prod, 2001).
# Experiments:
# [1] = system: DMS-273; assay: Growth inhibition of human DMS273 cells; assay type: functional
# [2] = system: U-251; assay: Growth inhibition of human U251 cells; assay type: functional
# [3] = system: P388; assay: Cytotoxicity against mouse P388 cells; assay type: functional, cell-based
# Procedure, shortened: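 Murine P388 leukemia cells, 2 × 10^4 cells/mL, in RPMI-1640 with 10% FBS, 10 µM 2-hydroxyethyl disulfide and kanamycin (100 µg/mL). Samples were added in MeOH. Cells were incubated 4 days at 37 °C in humidified 5% CO2, then counted by MTT. IC50 (50% inhibition of cell growth) was read from the growth curve.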
# [4] = system: HCT-15; assay: Growth inhibition of human HCT15 cells; assay type: functional
# [5] = system: SF-295; assay: Growth inhibition of human SF295 cells; assay type: functional
# [6] = system: OVCAR-4; assay: Growth inhibition of human OVCAR4 cells; assay type: functional
# [7] = system: DU-145; assay: Growth inhibition of human DU145 cells; assay type: functional
# [8] = system: LOX IMVI; assay: Growth inhibition of human LOXIMVI cells; assay type: functional
# [9] = system: OVCAR-8; assay: Growth inhibition of human OVCAR8 cells; assay type: functional
# [10] = system: NCI-H522; assay: Growth inhibition of human NCI-H522 cells; assay type: functional
# [11] = system: HT-29; assay: Growth inhibition of human HT-29 cells; assay type: functional
# [12] = system: SNB-78; assay: Growth inhibition of human SNB78 cells; assay type: functional
# [13] = Growth inhibition of human HBC4 cells; assay type: functional
# [14] = system: SNB-75; assay: Growth inhibition of human SNB75 cells; assay type: functional
# [15] = system: NCI-H226; assay: Growth inhibition of human NCI-H226 cells; assay type: functional
# [16] = system: KM12; assay: Growth inhibition of human KM12 cells; assay type: functional
# [17] = system: OVCAR-3; assay: Growth inhibition of human OVCAR-3 cells; assay type: functional
# [18] = system: SK-OV-3; assay: Growth inhibition of human SKOV3 cells; assay type: functional
# [19] = system: MKN-7; assay: Growth inhibition of human MKN7 cells; assay type: functional
# [20] = system: ACHN; assay: Growth inhibition of human ACHN cells; assay type: functional
# [21] = system: MCF7; assay: Growth inhibition of human MCF7 cells; assay type: functional
# [22] = Growth inhibition of human HBC5 cells; assay type: functional
# [23] = system: MDA-MB-231; assay: Growth inhibition of human MDA-MB-231 cells; assay type: functional
# [24] = system: A549; assay: Growth inhibition of human A549 cells; assay type: functional
# [25] = system: HCT-116; assay: Growth inhibition of human HCT116 cells; assay type: functional
# [26] = system: PC-3; assay: Growth inhibition of human PC3 cells; assay type: functional
# [27] = system: MKN-74; assay: Growth inhibition of human MKN74 cells; assay type: functional
# [28] = system: OVCAR-5; assay: Growth inhibition of human OVCAR5 cells; assay type: functional
# [29] = system: DMS-114; assay: Growth inhibition of human DMS114 cells; assay type: functional
# [30] = system: St-4; assay: Growth inhibition of human St-4 cells; assay type: functional
# [31] = system: NCI-H460; assay: Growth inhibition of human NCI-H460 cells; assay type: functional
# [32] = system: HCC 2998; assay: Growth inhibition of human HCC2998 cells; assay type: functional
# [33] = Growth inhibition of human RXF631L cells; assay type: functional; details: RXF 631
# [34] = system: NCI-H23; assay: Growth inhibition of human NCI-H23 cells; assay type: functional
# [35] = system: MKN-45; assay: Growth inhibition of human MKN45 cells; assay type: functional
# [36] = system: SF-268; assay: Growth inhibition of human SF268 cells; assay type: functional
# [37] = system: MKN-28; assay: Growth inhibition of human MKN28 cells; assay type: functional
# [38] = Growth inhibition of human MKN1 cells; assay type: functional; details: MKN-1
# [39] = system: SF-539; assay: Growth inhibition of human SF539 cells; assay type: functional
# [40] = Growth inhibition of human BSY1 cells; assay type: functional; details: BSY-1
smiles,measurement,setting,value
CC/C=C/[C@H](CC)C[C@]1(CC)C=C(CC)[C@H](CC(=O)O)OO1 [HATERUMADIOXIN A],GI50,[1],1410 nM
same,GI50,[2],1780 nM
same,IC50,[3],11 ng/mL
same,GI50,[4],1700 nM
same,GI50,[5],1780 nM
same,GI50,[6],676 nM
same,GI50,[7],1700 nM
same,GI50,[8],100 nM
same,GI50,[9],2140 nM
same,GI50,[10],1860 nM
same,GI50,[11],1950 nM
same,GI50,[12],1860 nM
same,GI50,[13],1170 nM
same,GI50,[14],1660 nM
same,GI50,[15],1780 nM
same,GI50,[16],1820 nM
same,GI50,[17],1550 nM
same,GI50,[18],2000 nM
same,GI50,[19],1910 nM
same,GI50,[20],1170 nM
same,GI50,[21],1740 nM
same,GI50,[22],1320 nM
same,GI50,[23],1860 nM
same,GI50,[24],1950 nM
same,GI50,[25],1550 nM
same,GI50,[26],1910 nM
same,GI50,[27],2190 nM
same,GI50,[28],1820 nM
same,GI50,[29],1480 nM
same,GI50,[30],2090 nM
same,GI50,[31],1820 nM
same,GI50,[32],1910 nM
same,GI50,[33],1700 nM
same,GI50,[34],5500 nM
same,GI50,[35],2040 nM
same,GI50,[36],1820 nM
same,GI50,[37],2240 nM
same,GI50,[38],832 nM
same,GI50,[39],1820 nM
same,GI50,[40],1780 nM
CCCC[C@H](CC)C[C@]1(CC)C=C(CC)[C@H](CC(=O)O)OO1 [HATERUMADIOXIN B],IC50,[3],5.5 ng/mL
